Assay outcomes as filed in PubChem BioAssay.
Runt-SMMHC FRET: blocks binding of human RUNX1 Runt domain to CBFb-SMMHC; AID 1434; 220,000 tested, 0.74% active; inhibition, % at 20 µM; Q01196+Q13951; Cerulean-Runt/Venus-CBFb-SMMHC FRET ratio 530/480, 1 h;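 active = mean inhibition across duplicate retests at 20 µM reaching about 50%, limit read from the data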;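 note: 0% = DMSO wells and 100% = wells with excess untagged CBFb-SMMHC; inhibitors lower the FRET ratio by blocking Runt binding to CBFb-SMMHC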
Target sequence (Q01196 whole entry, looked up, the tested form may be a part): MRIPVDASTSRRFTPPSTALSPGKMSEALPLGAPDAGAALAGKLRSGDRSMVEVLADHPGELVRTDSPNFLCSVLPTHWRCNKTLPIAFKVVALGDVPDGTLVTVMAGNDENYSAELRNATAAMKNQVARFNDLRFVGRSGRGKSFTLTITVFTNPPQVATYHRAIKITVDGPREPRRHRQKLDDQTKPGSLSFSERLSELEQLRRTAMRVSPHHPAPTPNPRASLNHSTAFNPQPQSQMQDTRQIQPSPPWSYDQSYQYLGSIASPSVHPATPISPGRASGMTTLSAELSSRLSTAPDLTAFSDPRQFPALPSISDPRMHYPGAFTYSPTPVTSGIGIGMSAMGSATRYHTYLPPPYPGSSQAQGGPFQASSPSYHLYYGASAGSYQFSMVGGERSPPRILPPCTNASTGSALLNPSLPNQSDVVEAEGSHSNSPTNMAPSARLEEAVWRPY
Target sequence (Q13951 whole entry, looked up, the tested form may be a part): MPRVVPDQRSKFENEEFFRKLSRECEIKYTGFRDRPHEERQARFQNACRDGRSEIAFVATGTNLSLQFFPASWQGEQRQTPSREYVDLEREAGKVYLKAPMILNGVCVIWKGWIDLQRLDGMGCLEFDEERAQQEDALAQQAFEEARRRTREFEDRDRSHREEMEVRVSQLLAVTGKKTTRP
Hck-Nef inh: blocks Nef-activated human Hck kinase; Recombinant Hck-YEEI plus Nef, Z-Lyte FRET kinase assay; AID 463187; inhibition, % at 20 µM; P08631; 220,000 tested, 0.68% active;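 active = Hck-Nef kinase inhibition above about 50%, limit read from the data; inactive = inhibition below that limit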;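 note: 0% = DMSO with Hck plus Nef and 100% = Hck alone without Nef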
Runt-CBFb FRET: Runt domain-CBFb interaction inhibition; Q01196+Q13951; Cerulean-Runt/Venus-CBFb FRET ratio 530/480, 1 h; inhibition, % at 20 µM; 220,000 tested, 0.46% active; AID 1496;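 active = inhibition over about 50% at 20 µM in the single-dose screen, limit read from the data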;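 note: 0% = DMSO wells and 100% = excess unlabeled CBFb competitor control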
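Assay system: Cerulean-Runt domain fusion protein, energy donor; Signal: fluorescence energy transfer, 422 nm excitation, 530/480 nm emission; Timing: 1 h compound exposure, room temperature; Control set: unlabeled CBFb; Medium: Tris buffer pH 7.5 with salts and BSA; Compound: single test concentration of 20 µM, 1% DMSO final; Probe or stimulus: Venus-CBFb 100 nM.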
RanGTP-Imp inh: inhibitors of RanGTP-importin-beta interaction, primary screen, biochemical, FRET, CFP-Ran, YFP-importin-beta, homogeneous | AID 2216 | inhibition, % (no concentration beside the values) | 300,000 tested, 1.1% active | cell-free CFP-Ran/YFP-importin-beta FRET ratio;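 active = more than half of the replicate wells show a fall in the fluorescence ratio signal beyond about 16%, limit read from the data, passing the limit was not always enough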;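 note: 0% = DMSO wells and 100% = Ran loaded with GDP instead of GTP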
Hck Nef conf: confirmation of Hck-Nef kinase inhibitors | Recombinant Hck-YEEI:Nef, Z-Lyte FRET kinase assay | AID 463188 | 1,300 tested, 28% active | shares compounds with Hck-Nef inh | calls only at 10 µM;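 active = average inhibition of at least 50%, with Z-scores no higher than 3 in both the phospho-tyrosine peptide and fluorescence counterscreens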
* = called active by the depositor; i = inactive; ? = inconclusive; . = no result given; + = active, no number. In the library only some 1.8% were active in any assay of this set; here they are far more common.

SMILES	Runt-SMMHC FRET	Hck-Nef inh	Runt-CBFb FRET	RanGTP-Imp inh	Hck Nef conf
Cc1n[nH]c(=O)c2c(NC(=O)CSc3nc4ccccc4c(=O)n3CCCOC(C)C)oc(C)c12	.	.	.	0	.
CCN(CC)P(=O)(Nc1ccccc1Br)c1ccc(N(C)C)cc1NC(=O)c1ccco1 (configuration not stated)	0	27	-2	-1	.
Cc1nn(CC(=O)NCCN2CCCCC2C)c(=O)c2cc(-c3ccccc3)nn12 (configuration not stated)	.	.	.	2	.
CCOC(=O)C1CCCN(C(=O)Cn2cnc3c2c(=O)n(C)c(=O)n3C)C1 (configuration not stated)	3	-10	0	-5	.
Cc1nn(C)c(N)c1[N+](=O)[O-]	-8	9	0	-3	.
CCC(C)N1CC(O)=C(c2nc3ccccc3[nH]2)C1=N (configuration not stated)	0	58*	0	-1	+
COc1ccc(NC(=O)/C(C#N)=C\c2ccc(OCc3ccc(C(=O)O)cc3)c(OC)c2)cc1	0	70*	-3	-5	i
O=S(=O)(NCc1cn2ccccc2n1)c1ccccc1F	4	27	2	0	.
N#Cc1c2n(c3c(=O)n(CC(=O)c4ccc(Br)cc4)cnc13)CCCC2	2	1	-2	-3	.
Cc1ccc(NC(=O)Nc2sc(=S)n(C)c2C)cc1	-1	92*	4	2	i
O=C1NC(=S)S/C1=C\C=C\c1ccc([N+](=O)[O-])o1	-9	56*	41	.	+
O=C(O)c1cc(-c2ccco2)nn1-c1cccc(Cl)c1	-42	52*	29	1	i
COc1cc(NS(=O)(=O)c2ccc(NC(=S)NC(=O)c3sc4ccccc4c3Cl)cc2)nc(OC)n1	-6	63*	6	-2	+
O=c1c(O)cccc2cc(O)c(O)c(O)c12	-4	65*	24	?	+
CCN(CC)S(=O)(=O)c1ccc(OC)c(NC(=O)COc2ccccc2[N+](=O)[O-])c1	1	53*	3	4	i
CCOC(=O)C1=C(C)NC2=C(C(=O)CC(C)(C)C2)C1c1ccc(N(C)C)cc1 (configuration not stated)	16	5	4	1	.
COc1ccc(C(=O)O)cc1NC(=S)NC(=O)c1ccc(-c2ccc(Cl)cc2)o1	-4	36	5	7	.
COc1ccccc1NC(=O)c1cc2c(s1)-c1ccccc1S(=O)(=O)C2	-2	52*	-1	-2	i
COc1cc(/C=C2\SC(=O)N(Cc3ccc(Cl)cc3)C2=O)cc([N+](=O)[O-])c1O	-15	51*	-6	.	i
COc1ccc(NC(=S)N2CCCCC2c2cccnc2)cc1 (configuration not stated)	0	9	-2	5	.
Cc1cc(C)c(C(=O)N(CCN(C)C)CC2CCCN(Cc3ccccc3F)C2)o1 (configuration not stated)	.	.	.	3	.
O=C(N=Nc1ccc(NOC(=O)c2ccccc2Br)cc1)c1ccccc1O	-2	68*	4	6	i
O=C(O)C1CC(=O)N(CCc2ccc(F)cc2)C1 (configuration not stated)	.	.	.	4	.
COc1ccc(NC(=O)c2cc(-c3ccco3)nc3ccccc23)cc1S(=O)(=O)N1CCOCC1	-23	33	22	?	.
COc1ccc(N=Cc2c(O)n(-c3ccc(OC)cc3)c(=O)c3ccccc23)cc1	90*	32	3	5	.
SMILES	Runt-SMMHC FRET	Hck-Nef inh	Runt-CBFb FRET	RanGTP-Imp inh	Hck Nef conf
CCN(CC)c1ccc(/C=N\NC(N)=O)cc1	29	2	2	-5	.
COc1cc2c(cc1OC)CN(c1nc(-c3cccnc3)nc3ccccc13)CC2	-9	68*	-9	-3	+
COc1ccccc1C1/C(=C(/O)c2ccccc2)C(=O)C(=O)N1CC(C)O (configuration not stated)	1	72*	-1	-1	i
COc1ccc(S(=O)(=O)N2CCC(C(=O)NC3CCCCC3C)CC2)cc1 (configuration not stated)	.	.	.	1	.
CC1SC(c2ccc(F)cc2)N(CCc2ccccc2)C1=O (configuration not stated)	.	.	.	-1	.
N#CCCN(C(=O)COc1ccc(F)cc1Br)c1ccccc1F	0	12	-1	-3	.
CCOc1ccc(N2CC(O)=C(c3nc4ccccc4c(=O)[nH]3)C2=N)cc1	-5	55*	-1	-1	i
Cc1cccc(N=C2NC(=O)/C(=C/C=C/c3ccco3)S2)c1C	-10	74*	22	-4	i
Cc1cc(C)n(-c2nc3ccccc3nc2Nc2ccc(CC(=O)O)cc2)n1	4	16	1	?	.
O=C(Nc1cccc(O)c1)N1CCOCC1	9	9	2	-2	.
CCCn1c(NC(=O)c2cccc(S(=O)(=O)N3CCCC3)c2)nc2ccccc21	4	52*	0	1	+
O=C(O)CC1(CC(=O)Nc2cccc(C(=O)O)c2)CCCC1	.	.	.	6	.
c1ccc2[nH]c(SN3CCOCC3)nc2c1	62*	-2	4	.	.
COc1cc(/C=C/[N+](=O)[O-])ccc1OCc1cccc(C(=O)O)c1	16	62*	17	1	i
CC1=N/C(=C/c2ccco2)C(=O)O1	4	58*	12	-5	i
Cc1cc(NC(=O)c2cccs2)n(-c2nc3ccccc3[nH]2)n1	-3	85*	-1	1	i
O=C(CN(Cc1cccs1)C(=O)CNS(=O)(=O)c1ccc(Cl)cc1)NCC1CCCO1 (configuration not stated)	-6	53*	2	6	i
COC(=O)c1cc2c(s1)-c1cc(F)ccc1OC2	19	1	9	6	.
O=C(NC(=S)N1CCCCC1c1cccnc1)c1ccc(F)cc1 (configuration not stated)	.	.	.	19*	.
CN(C(=O)COC(=O)C(C)(C)Oc1ccc(Cl)cc1)c1c(N)n(Cc2ccccc2)c(=O)[nH]c1=O	.	.	.	4	.
Cc1sc2ncn(CC(=O)N3CCOCC3)c(=O)c2c1-c1ccccc1	-2	24	2	2	.
CCOc1ccc(C(=O)Nc2ccc(-c3nc4ccccc4[nH]3)cc2)cc1[N+](=O)[O-]	-6	78*	-2	3	+
O=C(Nc1ccc2nc(-c3ccco3)c(-c3ccco3)nc2c1)N1CCN(c2ccccn2)CC1	-93	57*	-30	33*	i
O=C(O)c1cccc(N2C(=O)/C(=C/c3ccc(SCc4ccc(Cl)cc4)o3)SC2=S)c1	9	82*	36	.	+
CC(C)c1ccc(NC(=O)C(c2ccc3c(c2)OCO3)N2CCCCC2)cc1 (configuration not stated)	3	2	-2	1	.
O=S(=O)(Nc1cccc(-c2nnco2)c1)c1ccc(F)cc1F	0	4	2	4	.
CSC1=N/C(=C\c2c(F)cccc2Cl)C(=O)S1	2	2	2	-2	.
